Compound activity (PubChem BioAssay)
Autophagy mod: modulators of autophagy; MEF GFP-LC3 puncta imaging; test concentration mostly 10 µM; calls only at 10 µM (by protocol); 190,000 tested, 0.98% active; AID 463193;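 active means percentage of spot-positive cells more than 3 SD above its plate mean, without a fluorescence outlier flag or 80% toxicity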;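 further: spot-positive cell cutoff set from DMSO-treated cells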
Dynein transport: blocks dynein driven cargo transport along microtubules; 220,000 tested, 0.47% active; AID 1381; z-score, hits read low; 3617.4 mouse cells, GR-EGFP nuclear translocation imaging; test concentration mostly 20 µM; stimulated with dexamethasone, 1 µM; stronger effect = lower value;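 active means plate z-score of nuclear minus cytoplasmic receptor signal below a set negative limit, without overly bright fluorescence or cell loss, cut at about -3.5 in these data, passing the limit was not always enough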;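 further: z-score of nuclear minus cytoplasmic ring GR-EGFP intensity difference per well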
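medium = tetracycline-free induction medium containing charcoal-stripped FBS | also added = 1.0 µM final dexamethasone stimulus | schedule = 48 h induction, 1 h compound, 30 min dex at 37 °C | technique = fixed, Hoechst-stained cells imaged at 10x for EGFP | measure = GR-EGFP nuclear translocation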
HCT116 bCat-KO: beta-catenin-lacking colon tumor cell growth suppression | HCT116 beta-catenin knockout viability, CellTiter-Glo, 60 h; stronger effect = lower value | viability, % at 10 µM | 140,000 tested, 1.5% active | AID 818;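 active means viability at or under a set limit, the compound median less 4 SD, cut at about 6% in these data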;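 further: 0% = Hyamine 1622 control at 20 µM and 100% = untreated cell control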
L major viab: Leishmania major promastigote growth inhibition; Leishmania major promastigotes, resazurin fluorescence viability; inhibition, % at 10 µM; 200,000 tested, 9% active; in the data active means inhibition above about 50%;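 further: promastigotes grown with compound for 44 hours at 28 °C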
PTEN del growth: growth suppressors of cells with PTEN tumor suppressor deletion; HCT116 PTEN-null viability, CellTiter-Glo, 60 h; stronger effect = lower value; viability, % at 10 µM; AID 827; 140,000 tested, 1.2% active;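 active means viability at or below a set limit, 4 SD under the median of all tested compounds, cut at about 3.7% in these data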;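 further: PTEN knockout HCT116 line with beta catenin targeted HCT116 as companion control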
L major 1uM: blocks Leishmania major promastigote growth at 1 uM, repeat screen; shares compounds with L major viab; L. major promastigote growth, resazurin fluorescence, 48 h; inhibition, % at 1 µM; 1,100 tested, 13% active; AID 1258;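 active means inhibition above about 50% in both repeat tests, limit read from the data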
Numbers without * were called inactive; i = inactive; x = no result given; + = active, no number. In the library only some 9.2% were active in any assay of this set; here they are far more common.

SMILES | Autophagy mod | Dynein transport | HCT116 bCat-KO | L major viab | PTEN del growth | L major 1uM
COc1ccc(NC(=O)CSc2nc3c(c(=O)n2-c2ccc(C)cc2)SCC3)c(OC)c1 | i | -0.482 | 88.9 | 0.9 | 86.0 | x
Cc1ccc(Oc2ccc(-c3nc(N)nc(N)n3)cc2)cc1C | i | -0.449 | 87.9 | 99.3* | 80.0 | -14.8
Cc1c(Cl)sn(-c2ccc(Cl)cc2)c1=O | i | -4.56* | x | 100.6* | x | 99.6*
O=C1C=C(NCCOC23CC4CC(CC(C4)C2)C3)C2(CCCCC2)O1 | i | -0.598 | x | 85.9* | x | 19.7
COc1ccc(C(=O)NC=C2C(=O)OC(C)(C)OC2=O)cc1 | i | -0.248 | x | -10.8 | x | x
CCCC(=O)Nc1nc(-c2ccccc2)c(CC)s1 | i | -0.709 | x | 14.6 | x | x
Cc1nc2ccc(C(C(F)(F)F)(C(F)(F)F)C(F)(F)F)cc2[nH]1 | i | -0.209 | 53.2 | 100.1* | 54.8 | 21.5
COc1ccc(NC(=O)COC(=O)c2ccc(Cl)c(S(N)(=O)=O)c2)c([N+](=O)[O-])c1 | x | 0.479 | x | x | x | x
Cc1ccc(N(C(=O)C2CCCC2)C2C=CS(=O)(=O)C2)cc1C (stereo not drawn) | i | -1.3 | 89.3 | 56.0* | 107.4 | -8.9
CCOC(=O)c1cc2oc(C(c3nnnn3C3CCCCC3)N3CCOCC3)cc2[nH]1 (stereo not drawn) | + | -0.709 | 38.4 | 82.5* | 33.6 | 3.2
Cc1nnc(Nc2ccccn2)c2ccccc12 | i | -0.767 | 90.9 | 70.1* | 100.8 | 89.7*
Cc1cc(C)c2c(CC(=O)N(CCC#N)Cc3cccnc3)coc2c1 | i | -0.634 | 80.0 | 81.4* | 84.7 | 9.1
Cc1ccccc1N=C1Nc2ccccc2CS1 | i | -0.0955 | 82.4 | 51.0* | 85.8 | 5.9
CC1=C(OC(=O)C(C)(C)C)C(C)(C)C(c2ccccc2)OC1=O (stereo not drawn) | i | -0.415 | 82.9 | 55.5* | 78.3 | -0.4
S=C(NCCN1CCOCC1)N/N=C/c1ccccc1 | i | -0.135 | 102.4 | 1.3 | 104.5 | x
COc1ccc2oc(=O)c(C(=O)Oc3ccc(NC(C)=O)cc3)cc2c1 | i | 0.358 | 113.0 | -0.2 | 100.2 | x
CN1CCN2c3ccccc3Cc3ccccc3C2C1 (stereo not drawn) | i | -0.133 | 74.0 | 53.7* | 82.2 | -22.4
COc1ccc2c(c1)c(=O)oc1cc(OCC(=O)N3CCc4ccccc4C3)ccc12 | i | -0.73 | 89.6 | 3.9 | 83.8 | x
Cc1cc(C)n(S(=O)(=O)/C=C/c2ccccc2)n1 | i | -2.56 | 93.7 | 97.8* | 88.8 | -1.6
Cc1ccc(C23CC4CC(CC(CN)(C4)C2)C3)cc1 | i | 1.57 | x | 100.1* | x | 13.2
COc1ccc(Cn2c(-c3ccc(OC)cc3)nc3ccccc32)cc1 | i | -0.167 | 73.5 | 61.8* | 67.4 | 63.5*
CCOc1ccc(-c2nnn(CC(=O)Nc3cc(OC)ccc3OC)n2)cc1OCC | i | 0.765 | 107.8 | -0.1 | 94.1 | x
O=C(Cn1c(=O)n2ncnc2c2c3c(sc21)CCCC3)c1ccccc1 | i | 0.578 | 98.8 | 74.4* | 92.4 | -9.7
Cc1nc(-c2ccncc2)sc1C(=O)Nc1ccc(Br)cc1 | i | 0.133 | x | -1.1 | x | x
Clc1ccc(CN2C3=NCCCN3c3ccccc32)cc1 | i | -0.45 | 73.7 | 100.2* | 63.3 | -10.2
SMILES | Autophagy mod | Dynein transport | HCT116 bCat-KO | L major viab | PTEN del growth | L major 1uM
COc1cccc(C(=O)Nc2ccc(-c3nc4ccccc4o3)c(O)c2)c1 | i | 0.0483 | 55.4 | 34.4 | 30.1 | x
COc1ccccc1S(=O)(=O)c1ccccc1[N+](=O)[O-] | i | 1.67 | 92.1 | 13.0 | 95.1 | x
O=C1C=C(N(CCO)Cc2ccccc2)c2ccccc2C1=O | i | -1.3 | x | 95.5* | x | -11.9
COCCNC(=O)COc1ccc(Br)cc1Cl | i | 0.927 | 101.3 | 0.8 | 103.0 | x
CC(C)NC(=O)CSc1nnc(CNC(=O)OC(C)(C)C)n1C | x | 2.83 | x | x | x | x
O=C(COC(=O)/C=C/c1ccc(Br)o1)NCCCN1CCCC1=O | i | 2.39 | x | -7.8 | x | x
CC(=O)Nc1ccc(NC2=Nc3ccccc3N3C2=Nc2c(c(C)nn2-c2ccccc2)C3c2ccccc2)cc1 (stereo not drawn) | i | -0.489 | 21.8 | 56.4* | 26.9 | 4.7
NS(=O)(=O)c1ccc(CNC(=S)NC2CCCC2)cc1 | i | 0.232 | x | -3.5 | x | x
Cc1ccc(C)c(SCC(=O)NC(=O)NCc2ccccc2)c1 | i | -0.212 | 95.5 | -3.0 | 94.8 | x
Cc1onc(C(=O)Nc2c(C)n(C)n(-c3ccccc3)c2=O)c1[N+](=O)[O-] | x | 0.37 | x | x | x | x
COc1ccc(C(=O)O/N=C(\N)Cc2ccc(Cl)cc2)cc1OC | i | 1.73 | 0.9* | 65.7* | 2.4* | -3.6
